Source: ChEMBL document CHEMBL4196108, “5-Aroylindoles Act as Selective Histone Deacetylase 6 Inhibitors Ameliorating Alzheimer's Disease Phenotypes” (J Med Chem, 2018)
The source made the active and inactive calls. The rule behind the calls is not given here.

Key:
[1] = target: T1, Polyamine deacetylase HDAC10 (Homo sapiens, UniProt Q969S8); test: Inhibition of human HDAC10 using RHKKAc peptide as substrate
T1 sequence (Q969S8 whole entry): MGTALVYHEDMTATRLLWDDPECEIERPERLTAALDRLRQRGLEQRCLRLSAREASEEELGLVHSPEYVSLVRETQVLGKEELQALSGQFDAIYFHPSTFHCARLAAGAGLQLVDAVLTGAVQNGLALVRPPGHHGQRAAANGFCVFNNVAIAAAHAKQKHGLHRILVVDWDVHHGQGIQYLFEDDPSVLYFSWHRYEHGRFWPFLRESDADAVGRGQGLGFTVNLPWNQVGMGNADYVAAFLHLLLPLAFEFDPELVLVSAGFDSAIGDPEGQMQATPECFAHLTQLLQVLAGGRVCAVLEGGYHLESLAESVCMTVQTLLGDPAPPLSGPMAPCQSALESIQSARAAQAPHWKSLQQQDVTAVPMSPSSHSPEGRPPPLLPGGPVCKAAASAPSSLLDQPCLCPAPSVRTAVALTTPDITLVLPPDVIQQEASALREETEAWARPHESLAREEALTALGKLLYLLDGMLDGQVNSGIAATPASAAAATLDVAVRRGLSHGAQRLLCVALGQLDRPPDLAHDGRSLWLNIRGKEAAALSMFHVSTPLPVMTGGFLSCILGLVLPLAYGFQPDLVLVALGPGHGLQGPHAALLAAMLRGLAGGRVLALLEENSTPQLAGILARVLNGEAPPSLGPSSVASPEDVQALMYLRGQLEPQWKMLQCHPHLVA

Homo sapiens [2] = organism: Homo sapiens; test: Selectivity index, ratio of IC50 for human HDAC10 to IC50 for human HDAC6
Histone deacetylase 8 = target: T2, Histone deacetylase 8 (Homo sapiens, UniProt Q9BY41); test: Inhibition of human HDAC8 using RHKAcKAc peptide as substrate
T2 sequence (Q9BY41 whole entry): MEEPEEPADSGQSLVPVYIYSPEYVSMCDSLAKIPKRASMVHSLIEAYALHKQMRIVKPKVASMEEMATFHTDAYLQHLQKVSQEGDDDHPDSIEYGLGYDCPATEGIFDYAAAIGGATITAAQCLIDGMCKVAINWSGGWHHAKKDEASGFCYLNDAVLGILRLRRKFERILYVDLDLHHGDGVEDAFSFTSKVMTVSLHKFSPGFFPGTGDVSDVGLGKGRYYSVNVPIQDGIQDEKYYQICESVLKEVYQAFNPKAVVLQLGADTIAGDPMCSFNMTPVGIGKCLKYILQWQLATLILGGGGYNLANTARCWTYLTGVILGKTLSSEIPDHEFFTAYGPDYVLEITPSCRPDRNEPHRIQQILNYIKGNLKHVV

Homo sapiens [3] = organism: Homo sapiens; test: Selectivity index, ratio of IC50 for human HDAC1 to IC50 for human HDAC6
Histone deacetylase 1 = Histone deacetylase 1 (Homo sapiens, UniProt Q13547); test: Inhibition of human HDAC1 using RHKKAc peptide as substrate
Sequence of Histone deacetylase 1 (Q13547 whole entry): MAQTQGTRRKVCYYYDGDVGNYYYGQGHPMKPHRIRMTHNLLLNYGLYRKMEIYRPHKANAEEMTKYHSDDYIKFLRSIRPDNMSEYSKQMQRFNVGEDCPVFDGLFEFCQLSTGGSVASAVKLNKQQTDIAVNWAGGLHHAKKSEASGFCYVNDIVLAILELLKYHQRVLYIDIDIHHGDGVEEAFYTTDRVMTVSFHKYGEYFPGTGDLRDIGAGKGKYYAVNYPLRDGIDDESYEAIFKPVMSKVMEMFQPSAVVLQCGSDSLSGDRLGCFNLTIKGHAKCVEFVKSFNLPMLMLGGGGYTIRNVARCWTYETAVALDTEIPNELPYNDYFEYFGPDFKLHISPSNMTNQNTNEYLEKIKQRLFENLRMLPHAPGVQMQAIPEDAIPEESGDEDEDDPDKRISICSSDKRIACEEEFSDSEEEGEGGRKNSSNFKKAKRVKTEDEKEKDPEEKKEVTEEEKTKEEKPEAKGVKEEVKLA

Homo sapiens [4] = organism: Homo sapiens; test: Selectivity index, ratio of IC50 for human HDAC8 to IC50 for human HDAC6
Homo sapiens [5] = organism: Homo sapiens; test: Selectivity index, ratio of IC50 for human HDAC3 to IC50 for human HDAC6
[6] = target: T3, Protein deacetylase HDAC6 (Homo sapiens, UniProt Q9UBN7); test: Inhibition of human HDAC6 using RHKKAc peptide as substrate
T3 sequence (Q9UBN7 whole entry): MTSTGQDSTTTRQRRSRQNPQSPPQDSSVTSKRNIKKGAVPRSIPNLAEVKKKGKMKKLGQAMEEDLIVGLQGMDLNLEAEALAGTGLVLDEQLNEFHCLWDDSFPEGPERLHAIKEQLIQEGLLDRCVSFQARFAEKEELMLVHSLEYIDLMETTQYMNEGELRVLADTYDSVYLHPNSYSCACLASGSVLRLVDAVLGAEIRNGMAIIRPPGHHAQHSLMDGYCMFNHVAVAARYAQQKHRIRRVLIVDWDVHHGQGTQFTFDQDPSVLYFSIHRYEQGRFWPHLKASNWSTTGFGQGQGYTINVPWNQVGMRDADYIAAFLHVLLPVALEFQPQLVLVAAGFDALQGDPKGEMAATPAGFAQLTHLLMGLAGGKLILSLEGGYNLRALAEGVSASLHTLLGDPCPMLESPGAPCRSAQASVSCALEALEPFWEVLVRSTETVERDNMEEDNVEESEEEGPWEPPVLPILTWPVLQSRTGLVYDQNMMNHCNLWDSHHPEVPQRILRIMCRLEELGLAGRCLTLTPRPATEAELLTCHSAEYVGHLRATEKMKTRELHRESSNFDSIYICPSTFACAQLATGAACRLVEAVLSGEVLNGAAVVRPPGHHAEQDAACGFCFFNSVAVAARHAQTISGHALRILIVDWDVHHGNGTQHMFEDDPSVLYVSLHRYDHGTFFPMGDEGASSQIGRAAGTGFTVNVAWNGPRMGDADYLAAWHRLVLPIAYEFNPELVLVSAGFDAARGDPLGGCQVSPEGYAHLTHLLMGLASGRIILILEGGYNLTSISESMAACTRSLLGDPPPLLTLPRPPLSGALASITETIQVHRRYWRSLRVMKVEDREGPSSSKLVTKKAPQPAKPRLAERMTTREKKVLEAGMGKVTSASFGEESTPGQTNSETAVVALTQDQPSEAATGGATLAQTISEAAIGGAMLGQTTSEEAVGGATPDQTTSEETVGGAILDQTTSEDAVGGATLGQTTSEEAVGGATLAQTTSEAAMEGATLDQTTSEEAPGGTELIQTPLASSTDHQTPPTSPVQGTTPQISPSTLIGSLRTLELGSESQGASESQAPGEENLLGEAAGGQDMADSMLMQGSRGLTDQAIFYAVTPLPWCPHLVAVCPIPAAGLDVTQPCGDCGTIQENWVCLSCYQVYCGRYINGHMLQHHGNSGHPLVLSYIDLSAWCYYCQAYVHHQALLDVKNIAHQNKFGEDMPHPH

Histone deacetylase 3 = Histone deacetylase 3 (Homo sapiens, UniProt O15379)
Sequence of Histone deacetylase 3 (O15379 whole entry): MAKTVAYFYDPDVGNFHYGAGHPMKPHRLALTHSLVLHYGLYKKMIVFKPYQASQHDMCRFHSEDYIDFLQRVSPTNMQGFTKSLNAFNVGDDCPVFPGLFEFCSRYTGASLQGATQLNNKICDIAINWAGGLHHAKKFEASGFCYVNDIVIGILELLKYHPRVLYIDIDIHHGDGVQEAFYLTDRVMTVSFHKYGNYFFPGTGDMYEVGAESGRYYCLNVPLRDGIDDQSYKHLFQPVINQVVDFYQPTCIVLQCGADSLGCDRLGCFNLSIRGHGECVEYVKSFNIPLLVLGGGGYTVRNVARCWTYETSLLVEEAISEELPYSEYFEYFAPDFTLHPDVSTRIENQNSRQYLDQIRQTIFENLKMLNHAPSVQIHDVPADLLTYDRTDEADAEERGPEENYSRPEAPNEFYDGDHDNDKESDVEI

Histone deacetylase 2 = Histone deacetylase 2 (Homo sapiens, UniProt Q92769); test: Inhibition of human HDAC2 using RHKKAc peptide as substrate
Sequence of Histone deacetylase 2 (Q92769 whole entry): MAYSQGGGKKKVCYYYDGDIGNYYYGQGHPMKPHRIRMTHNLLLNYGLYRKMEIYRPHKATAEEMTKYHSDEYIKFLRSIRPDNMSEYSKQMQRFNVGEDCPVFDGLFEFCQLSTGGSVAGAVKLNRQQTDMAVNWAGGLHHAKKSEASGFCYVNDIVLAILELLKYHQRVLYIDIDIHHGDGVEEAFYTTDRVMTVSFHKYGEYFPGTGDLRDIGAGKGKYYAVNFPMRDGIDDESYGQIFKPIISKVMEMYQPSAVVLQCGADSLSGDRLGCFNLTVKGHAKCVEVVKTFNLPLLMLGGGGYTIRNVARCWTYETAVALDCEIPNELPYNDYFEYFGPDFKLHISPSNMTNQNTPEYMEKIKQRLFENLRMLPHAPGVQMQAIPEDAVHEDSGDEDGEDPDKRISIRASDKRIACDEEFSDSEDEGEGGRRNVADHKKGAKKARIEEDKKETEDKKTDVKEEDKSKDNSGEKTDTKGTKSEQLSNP

Homo sapiens [7] = organism: Homo sapiens; test: Selectivity index, ratio of IC50 for human HDAC2 to IC50 for human HDAC6
[8] = target: T4, Protein deacetylase HDAC6 (Homo sapiens) (UniProt Q9UBN7); test: Inhibition of HDAC6 in human SH-SY5Y cells assessed as increase in acetylation of alpha-tubulin at 0.1 to 1 uM after 24 hrs by Western blot analysis; type: cell-based
T4 sequence (whole entry): T3 sequence (Q9UBN7 whole entry)
Summary of the method: (§1)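 SH-SY5Y cells in MEM with 10% FBS at 37 °C, 5% CO2, treated 24 h at 0.1–1 µM. Lysates in HEPES/Triton buffer; 20 µg protein run on SDS-PAGE and immunoblotted for acetyl-α-tubulin, α-tubulin, acetyl-histone H3 and histone H3 with ECL detection.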

SH-SY5Y = test: Inhibition of class 1 HDAC in human SH-SY5Y cells assessed as increase in acetylation of histone H3 at 0.1 to 1 uM after 24 hrs by Western blot analysis; type: cell-based; summary of the method: as §1

Structure (SMILES) | IC50 [1] [nM] | Ratio IC50 (Homo sapiens [2]) | IC50 (Histone deacetylase 8) [nM] | Ratio IC50 (Homo sapiens [3]) | IC50 (Histone deacetylase 1) [nM] | Ratio IC50 (Homo sapiens [4]) | Ratio IC50 (Homo sapiens [5]) | IC50 [6] [nM] | IC50 (Histone deacetylase 3) [nM] | IC50 (Histone deacetylase 2) [nM] | Ratio IC50 (Homo sapiens [7]) | inhibition [8] | inhibition (SH-SY5Y)
Cc1ccc(C(=O)c2ccc3c(ccn3Cc3ccc(C(=O)NO)cc3)c2)cc1 | > 100000 | > 8400 | 1490 | 262 | 3120 | 125 | 329 | 11.9 | 3910 | 7250 | 609 | – | –
COc1ccc(C(=O)c2ccc3c(ccn3S(=O)(=O)c3cccc(/C=C/C(=O)NO)c3)c2)cc1OC | 8240 | 6.9 | 1420 | 0.7 | 877 | 1.2 | 0.7 | 1180 | 861 | 2140 | 1.8 | – | –
COc1ccc(C(=O)c2ccc3c(ccn3S(=O)(=O)c3ccc(/C=C/C(=O)NO)cc3)c2)cc1 | > 100000 | > 118 | 10000 | 8.4 | 7160 | 11.8 | 3.01 | 848 | 2560 | > 100000 | > 118 | – | –
COc1cccc(C(=O)c2ccc3c(ccn3Cc3ccc(C(=O)NO)cc3)c2)c1 | 47900 | 2920 | 1120 | 231 | 3790 | 68.3 | 310 | 16.4 | 5090 | 5140 | 313 | – | –
COc1ccc(C(=O)c2ccc3c(ccn3Cc3ccc(C(=O)NO)cc3)c2)cc1OC | 18900 | 1220 | 756 | 181 | 2800 | 48.8 | 390 | 15.5 | 6050 | 3030 | 196 | – | –
COc1ccc(C(=O)c2ccc3c(ccn3S(=O)(=O)c3cccc(/C=C/C(=O)NO)c3)c2)cc1 | 5890 | 7.8 | 812 | 1.7 | 1460 | 1.1 | 0.3 | 751 | 232 | 424 | 0.6 | – | –
Cc1ccc(C(=O)c2ccc3c(ccn3S(=O)(=O)c3cccc(/C=C/C(=O)NO)c3)c2)cc1 | 9100 | 3.3 | 4480 | 0.5 | 1420 | 1.6 | 0.3 | 2750 | 891 | 7270 | 2.6 | – | –
COc1cccc(C(=O)c2ccc3c(ccn3S(=O)(=O)c3cccc(/C=C/C(=O)NO)c3)c2)c1 | 7740 | 4.3 | 3530 | 0.7 | 1210 | 1.9 | 0.2 | 1810 | 323 | 4800 | 2.7 | – | –
O=C(/C=C/c1cccc(S(=O)(=O)n2ccc3cc(C(=O)c4ccc(F)cc4)ccc32)c1)NO | 5240 | 3.7 | 2750 | 0.16 | 230 | 1.9 | 0.04 | 1420 | 59.6 | 1800 | 1.3 | – | –
COc1cc(C(=O)c2ccc3c(ccn3Cc3ccc(/C=C/C(=O)NO)cc3)c2)cc(OC)c1OC | – | – | 2170 | 24.3 | 3480 | 15.2 | – | 143 | – | 5740 | 40.1 | – | –
COc1ccc(C(=O)c2ccc3c(ccn3Cc3ccc(/C=C/C(=O)NO)cc3)c2)cc1 | 7050 | 65.3 | 2810 | 13.3 | 1440 | 26 | 19 | 108 | 2050 | 1950 | 18.1 | – | –
COc1cc(C(=O)c2ccc3c(ccn3S(=O)(=O)c3cccc(/C=C/C(=O)NO)c3)c2)cc(OC)c1OC | > 100000 | > 178 | 1260 | 2.3 | 1320 | 2.2 | > 178 | 562 | > 100000 | 1770 | 3.1 | – | –
O=C(CCCCCCNC(=O)c1cnc(N(c2ccccc2)c2ccccc2)nc1)NO | – | – | – | – | – | – | – | – | – | – | – | Active | Active
COc1cc(C(=O)c2ccc3c(ccn3Cc3ccc(C(=O)NO)cc3)c2)cc(OC)c1OC | – | – | – | – | – | – | – | 1540 | – | – | – | – | –
COc1cc(C(=O)c2ccc3c(ccn3S(=O)(=O)c3ccc(/C=C/C(=O)NO)cc3)c2)cc(OC)c1OC | > 100000 | > 103 | 5340 | 8.8 | 8540 | 5.5 | 1.02 | 972 | 996 | 11600 | 11.9 | – | –
